A selection: hits, their analogues and other compounds. The true share with any hit is near 1.6%.
HKDC1 inhibitor – blocks human hexokinase HKDC1 activity | AID 493160 | recombinant HKDC1, G6PDH/diaphorase resazurin coupled fluorescence | inhibition, % at 20 µM | Q2TB90 | 0.16% of 340,000 active;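 active = inhibition above about 35% when tested at 20 µM, limit read from the data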;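 note: plate controls were DMSO wells with enzyme for no effect and DMSO wells lacking enzyme for full effect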
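Test system: recombinant HKDC1 (HK5) hexokinase enzyme, produced in-house; Amount: enzyme 5 µg/mL final; Buffer or medium: Tris pH 8.0 buffer with MgCl2, Tween-20, BSA, BME; Reagent: glucose and ATP substrates; Doses: 20 µM test compound, 1% DMSO; Incubation: 90 min reaction incubation at room temperature, dark; Detection: resorufin fluorescence at 613 nm.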
PKA-R2B act – PKA-R2B complex activation. P22694+P31323. PKA-R2B holoenzyme dissociation, Cy5-IP20 fluorescence polarization; R2B truncated from residue 108, S112A mutant; 0% DMSO only, 100% 113 µM cGMP. activation, % at 11.4 µM. 0.079% of 340,000 active. AID 504700;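 active = activation above a cutoff set at the mean over all compounds plus 3 SD, cut at about 18% in these data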;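 note: higher means more holoenzyme dissociation and a rise in polarization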
ATG4B inh – inhibitors of human ATG4B cysteine protease | ATG4B cleavage of LC3-PLA2, NBD-HPC fluorescence, 1 h | inhibition, % at 8.33 µM | 0.51% of 340,000 active | AID 504462; in the data active = inhibition above about 40%
PKA-R1A activ – activators of PKA-R1A complex. P00514+P68181. PKA-R1A dissociation, Cy5-IP20 fluorescence polarization; scaled: DMSO 0%, 113 µM cGMP 100%. activation, % at 11.4 µM. 0.083% of 340,000 active. AID 504707;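 active = percent activation above the mean of all tested compounds plus 3 SD, cut at about 19% in these data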;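 note: higher means more PKAc released from R1A so a rise in polarization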
PfGluPho inh – PfG6PD (Plasmodium falciparum) enzyme inhibition. PfGluPho enzyme, NADPH resazurin-diaphorase fluorescence. 0.78% of 350,000 active. inhibition, % at 20 µM;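 active = inhibition reaching at least a set limit at 20 µM in the primary screen, cut at about 59% in these data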;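 note: 0% = DMSO wells with substrate and 100% = DMSO wells lacking glucose-6-phosphate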
T cell modulator – T cell immune modulators affecting CD8 T cell-vesicle binding. 0.068% of 330,000 active. 2C CD8+ T cell-vesicle binding, flow cytometry; hits give low values. response (vesicle binding), % at 7 µM;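 active = response, share of CD8 T cells binding vesicles, and their 90th percentile fluorescence all below set limits, cut at about 80% in these data, passing the limit was not always enough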;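 note: values below 100% mean blocked vesicle binding to the CD8+ T cells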
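Assay system: 2C TCR transgenic mouse naive CD8+ T cells, MACS-purified | Read-out: CD8+ gate FL2 mean fluorescence as % of same-row positive control | Signal: High-throughput flow cytometry with anti-B7-1 and anti-CD8 staining | Timing: Binding step 1.5 h, 37 °C, antibody labelling 20 min, ice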
HKDC1 act conf – HKDC1 (human) activation, single-dose confirmed. 14% of 740 active. recombinant HKDC1, G6PDH/diaphorase resazurin fluorescence; hits give low values. inhibition, % at 20 µM. shares compounds with HKDC1 inhibitor;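 active = inhibition at or below a set negative limit, negative inhibition meaning the enzyme was activated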
ATG4B confirm – ATG4B (human) inhibition, single-dose confirmed; shares compounds with ATG4B inh; ATG4B protease fluorescent substrate cleavage assay; inhibition, % at 8.33 µM; 92% of 320 active; AID 504757; in the data active = inhibition above about 39%
PLA2 ctr – inhibits human PLA2, flagging false ATG4B inhibitors | purified PLA2, NBD-C6-HPC fluorescence, 45 min | shares compounds with ATG4B inh | inhibition, % at 8.33 µM | AID 588402 | 66% of 1,600 active; in the data active = inhibition above about 50%
Target sequence (P04054 whole entry, looked up): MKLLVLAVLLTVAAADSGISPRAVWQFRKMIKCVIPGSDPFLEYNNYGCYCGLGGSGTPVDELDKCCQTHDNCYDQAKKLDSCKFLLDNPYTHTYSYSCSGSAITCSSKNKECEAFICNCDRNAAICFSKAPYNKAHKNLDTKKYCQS
An asterisk follows results filed as active; i = inactive; x = no result shown.

SMILES	HKDC1 inhibitor	PKA-R2B act	ATG4B inh	PKA-R1A activ	PfGluPho inh	T cell modulator	HKDC1 act conf	PLA2 ctr	others
O=C(Nc1nc(-c2ccccn2)cs1)c1cc2ccccc2o1	-28	2	3	-20	6	504	x	x
CCOc1ccc2nc3cc(N=Nc4ccc(N)nc4N)ccc3c(N)c2c1	37*	-3	54*	2	58	x	-31	69*
CCCCNC(=O)c1sc(=S)n2c1[nH]c(=O)c1ccccc12	38*	-6	45*	-1	23	777	56	18
COc1cccc2cc(C(=O)Nc3ccc(F)cc3)c(=Nc3ccc(C(=O)O)cc3)oc12	77*	1	-9	8	-9	377	9	x
CC(C(=O)NC1CCCC1)N(C(=O)c1ccc(-c2ccccc2)[nH]1)c1ccccc1F (stereo not drawn)	2	-9	16	-9	1	212	x	x
COc1ccc(S(=O)(=O)N2CCOCC2)cc1C(=O)NC1CCCCCC1	-8	0	-5	-5	3	371	x	x
N=C1/C(=C/c2coc3ccccc3c2=O)C(=O)N=C2SC(c3ccco3)=NN12	38*	x	45*	x	15	752	-9	17
Cc1ccsc1C(=O)NC1CCCN(Cc2ccc(Cl)cc2)C1 (stereo not drawn)	-1	3	27	0	5	274	x	x
Cc1nc2oc3c(NCC4CCCO4)ncnc3c2c2c1COC(C)(C)C2 (stereo not drawn)	18	-2	-3	1	13	106	x	x
COc1ccc(N=C2NN=C(c3ccc4c(c3)OCCO4)CS2)cc1	-84	-1	-11	-18	33	201	-33*	x
COc1ccc(C2=CC3=C(Br)C(=O)C(C)(OC(=O)c4cccs4)C(=O)C3=CO2)cc1 (stereo not drawn)	50*	1	83*	0	13	171	4	90*
CC1CCc2c(sc(NC(=O)c3ccccc3C(=O)O)c2C#N)C1 (stereo not drawn)	-6	1	4	3	-4	143	x	x
O=C(N/N=C/c1ccc(O)cc1O)c1ccc(CN2C(=O)c3cccc4cccc2c34)cc1	-41	3	7	1	38	103	-22	x
N=C1N(/N=C/c2ccccc2)C(=Nc2ccccc2)C(=S)N1c1ccccc1	-49	3	10	1	17	i	-32	x
COP(=O)(OC)c1ccc(NCc2cc(O)ccc2O)cc1	43*	3	4	-6	49	x	53	x
COc1ccc(-n2c(C)cc(C(=O)CCl)c2C)cc1	35*	-6	6	-8	-3	531	34	x
CCOC(=O)N1CCC(NC(=O)CN(c2ccc(C(C)C)cc2)S(=O)(=O)c2c(C)nn(C)c2C)CC1	-6	1	-6	-2	7	136	x	x
O=C(O)c1ccccc1NS(=O)(=O)c1ccc(N/N=C/c2cccc(O)c2O)c([N+](=O)[O-])c1	36*	-3	51*	4	-49	x	26	53*
COc1ccc(-n2cccc2/C=C2\C(=N)N3N=C(c4ccco4)SC3=NC2=O)cc1	35*	-4	40*	-9	-13	553	-9	38	ATG4B confirm=49*
CCN(c1ccccc1)S(=O)(=O)c1ccc(OC)c(NC(=O)c2ccc(=O)[nH]c2)c1	0	-14	1	-1	-3	517	x	x
CCOC(=O)C1=C(Cc2ccc(F)cc2)C(=O)c2ccccc2C1=O	73*	-7	31	-9	98*	i	59	x
CC(C)(C)OC(=O)N[C@H](C(=O)OC(C)(C)C)c1ccc2ccccc2c1	1	-4	7	-7	4	597	x	x
COc1ccc(OC)c2[nH]c(=O)c(CCNC(=O)c3cc4ccccc4o3)cc12	38*	5	-4	-2	23	206	60	x
